A short description of data set [1]: Metabolic stability in human liver microsome assessed as compound remaining after 60 mins. Type of data set: ADME. The settings on record: liver microsomes, read-out: INH. Summed up:
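Compounds were incubated with pooled human liver microsomes for 60 minutes, and the percentage of parent compound remaining was measured.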
Background: Microsomes from liver hold many membrane-bound enzymes, among them those of drug oxidation.

Data set [2] has as its system Toxoplasma gondii. Nature of the data set: Antiparasitic activity against Toxoplasma gondii RH infected in ip dosed CD1 mouse. Format: functional, organism-based. Summed up:
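CD1 mice were infected intraperitoneally with 2000 RH (Type 1) parasites, a lethal inoculum. Inhibitors were given intraperitoneally at 10mg/kg. Read-outs were peritoneal parasite burden by microscopy at day 5 and survival up to day 5 post-infection. There were 6 mice per group.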

For data set [3], the system named is Toxoplasma gondii. Nature of the data set: Antiparasitic activity against Toxoplasma gondii infected in HFF after 24 hrs by [3H]uracil incorporation assay. Format: functional. Summed up: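 Human foreskin fibroblasts were infected with T. gondii tachyzoites and given 1 h to invade before inhibitors were added. Cultures ran 3 days, then 3H-uracil was added for a further day. Parasite growth was read as uracil incorporation by liquid scintillation counting. MIC50 and MIC90 are the concentrations giving 50% and 90% growth inhibition. There were 6 replicate samples per group.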

Data set [4] has as its system HFF. Nature of the data set: Toxicity to HFF. Type of data set: cell-based. Conditions: human. The procedure, abridged: (§1)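 Host-cell toxicity was tested on non-confluent fibroblast monolayers by 3H-thymidine incorporation, alongside visual inspection of monolayer integrity. Testing ran simultaneously with the parasite inhibition assay, and the highest concentration tested was scored.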

The target in data set [5] is T1, Enoyl-acyl carrier reductase (Toxoplasma gondii, UniProt Q6UCJ9).
T1 sequence (Q6UCJ9 whole entry): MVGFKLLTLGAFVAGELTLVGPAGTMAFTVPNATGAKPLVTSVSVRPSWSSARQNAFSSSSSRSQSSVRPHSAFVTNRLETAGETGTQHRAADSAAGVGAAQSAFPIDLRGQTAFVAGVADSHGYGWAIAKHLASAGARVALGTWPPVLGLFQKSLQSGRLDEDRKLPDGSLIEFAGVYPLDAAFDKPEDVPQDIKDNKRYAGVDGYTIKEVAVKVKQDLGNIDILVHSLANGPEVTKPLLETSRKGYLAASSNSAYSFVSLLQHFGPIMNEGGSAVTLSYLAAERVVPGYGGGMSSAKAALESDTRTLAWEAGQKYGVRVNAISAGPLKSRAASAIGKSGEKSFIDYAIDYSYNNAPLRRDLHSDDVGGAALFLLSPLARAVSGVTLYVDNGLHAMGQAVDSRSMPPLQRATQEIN
Nature of the data set: Inhibition of Toxoplasma gondii enoyl reductase. The procedure, abridged:
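Recombinant TgENR (20 nM) was assayed in 100 mM Na/K phosphate pH 7.5, 150 mM NaCl and 100 μM NADH. Compounds were added in DMSO (2% final), and reactions were started at 25°C with 100 μM crotonyl-CoA. NADH consumption was followed at 340 nm.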

Another data set has as its target CYP2C9 (Homo sapiens, UniProt P11712). The experiment in a line: Inhibition of CYP2C9 at 10 uM. Type of data set: ADME. Summed up:
(§2)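 Inhibition was measured against recombinant CYP450 isozymes 2C9, 2D6 and 3A4, each with compound at 10μM, and reported as percent inhibition.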

In a further data set the target is CYP3A4 (Homo sapiens, UniProt P08684). The experiment in a line: Inhibition of CYP3A4 at 10 uM. Format: ADME. Summed up: as §2
Data set [6] has as its system HFF. The experiment in a line: Toxicity to HFF at highest concentration. Type of data set: cell-based. The settings on record: human. The procedure, abridged: as §1
A further data set addresses CYP2D6 (Homo sapiens, UniProt P10635). Nature of the data set: Inhibition of CYP2D6 at 10 uM. Format: ADME. The procedure, abridged:
as §2

Each structure is given as a SMILES string. ≈ marks a conversion by molar mass, not a printed value. Calls of active or inactive are those of the source. The rule behind the calls is not given here.

CYP2C9, sequence (P11712 whole entry): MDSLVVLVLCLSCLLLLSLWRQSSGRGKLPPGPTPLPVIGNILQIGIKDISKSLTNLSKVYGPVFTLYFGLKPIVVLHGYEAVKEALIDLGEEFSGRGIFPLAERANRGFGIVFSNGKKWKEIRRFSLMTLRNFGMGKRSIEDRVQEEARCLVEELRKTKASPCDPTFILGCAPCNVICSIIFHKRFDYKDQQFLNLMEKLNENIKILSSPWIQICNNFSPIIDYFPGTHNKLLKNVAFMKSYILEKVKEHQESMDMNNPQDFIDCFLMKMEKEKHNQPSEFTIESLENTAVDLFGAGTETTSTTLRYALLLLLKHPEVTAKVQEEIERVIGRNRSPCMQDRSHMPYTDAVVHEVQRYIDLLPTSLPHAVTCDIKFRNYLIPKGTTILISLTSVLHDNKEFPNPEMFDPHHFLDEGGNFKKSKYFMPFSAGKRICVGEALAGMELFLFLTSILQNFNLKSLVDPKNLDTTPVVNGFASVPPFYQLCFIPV
CYP2D6, sequence (P10635 whole entry): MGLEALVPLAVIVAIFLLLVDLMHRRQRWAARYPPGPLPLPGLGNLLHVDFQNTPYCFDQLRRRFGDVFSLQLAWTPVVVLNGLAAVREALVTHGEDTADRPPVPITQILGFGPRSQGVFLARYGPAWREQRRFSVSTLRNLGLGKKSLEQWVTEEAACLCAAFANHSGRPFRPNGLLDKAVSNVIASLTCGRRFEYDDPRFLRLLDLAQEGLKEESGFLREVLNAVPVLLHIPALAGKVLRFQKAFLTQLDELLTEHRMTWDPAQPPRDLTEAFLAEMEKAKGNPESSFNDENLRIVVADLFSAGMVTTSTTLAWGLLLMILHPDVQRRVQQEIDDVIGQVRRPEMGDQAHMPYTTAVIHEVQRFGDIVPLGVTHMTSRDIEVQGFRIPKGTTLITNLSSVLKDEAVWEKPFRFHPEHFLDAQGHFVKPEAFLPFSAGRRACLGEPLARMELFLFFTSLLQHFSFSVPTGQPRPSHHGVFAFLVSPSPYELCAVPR
CYP3A4, sequence (P08684 whole entry): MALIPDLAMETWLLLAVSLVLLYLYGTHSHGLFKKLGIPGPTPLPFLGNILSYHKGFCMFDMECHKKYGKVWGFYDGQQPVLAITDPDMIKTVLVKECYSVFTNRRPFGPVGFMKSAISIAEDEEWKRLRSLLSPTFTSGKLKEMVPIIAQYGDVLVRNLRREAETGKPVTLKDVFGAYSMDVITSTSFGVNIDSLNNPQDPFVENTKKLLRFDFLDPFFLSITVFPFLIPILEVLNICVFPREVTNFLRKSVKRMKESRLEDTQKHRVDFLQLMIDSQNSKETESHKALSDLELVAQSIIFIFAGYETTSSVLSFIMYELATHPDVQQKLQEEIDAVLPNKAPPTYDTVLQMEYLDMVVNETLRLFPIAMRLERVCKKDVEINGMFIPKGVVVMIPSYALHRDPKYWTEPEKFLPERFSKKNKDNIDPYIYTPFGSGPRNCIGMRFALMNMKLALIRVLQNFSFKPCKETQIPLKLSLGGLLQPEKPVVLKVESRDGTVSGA

Turning to `CCCc1ccc(Oc2ccc(C#N)cc2Cl)c(O)c1`, in data set [1], the remaining at 1 h worked out at 45.1%. Further, the result in the data set with Toxoplasma gondii [2] was Active. Also, the MIC50 in the data set with Toxoplasma gondii [3] was 3 µM (≈ 0.863 µg/mL). This compound also returned an MIC90 against Toxoplasma gondii [3] of 5 µM (≈ 1.44 µg/mL). Also, the Activity was 5 µM in the data set on HFF [4] and “Non-toxic” in the data set with HFF [6]. The same compound displayed an IC50 in data set [5] of less than 20 nM. Besides, the inhibition at 10 µM was greater than 85% on CYP2C9, less than 22% at CYP3A4 and less than 22% at CYP2D6.
As to `O=[N+]([O-])c1ccc(Oc2ccc(Cl)cc2O)c(Cl)c1`, in data set [1], the remaining at 1 h worked out at 51.2%. Further, the outcome in the data set on Toxoplasma gondii [2] was Active. The compound also registered an MIC50 against Toxoplasma gondii [3] of 4 µM (≈ 1.2 µg/mL). This compound also gave an MIC90 in the data set on Toxoplasma gondii [3] of 6 µM (≈ 1.8 µg/mL). The Activity in the data set on HFF [4] is 4 µM; in the data set with HFF [6], “Non-toxic”. In addition, the inhibition at 10 µM against CYP2C9 is greater than 85%; at CYP3A4, less than 22%; against CYP2D6, less than 22%.

What is called MIC50 is the lowest concentration that inhibits either 50% of growth or 50% of the strains tested, depending on the study. Low readings indicate higher susceptibility, high ones lower susceptibility. As usually defined, the MIC90 is an inhibitory concentration at the 90% level, which refers to growth in some studies and to a panel of isolates in others. Low readings indicate greater potency, high ones weaker potency. By IC50 is commonly meant the concentration that gives 50% inhibition. Low readings indicate greater potency, high ones weaker potency. A word on the inhibition: it is the relative decrease from the control value, in per cent.
